In data set [1] the target is T1, Muscarinic acetylcholine receptor M4 (Homo sapiens, UniProt P08173).
T1 sequence (P08173 whole entry): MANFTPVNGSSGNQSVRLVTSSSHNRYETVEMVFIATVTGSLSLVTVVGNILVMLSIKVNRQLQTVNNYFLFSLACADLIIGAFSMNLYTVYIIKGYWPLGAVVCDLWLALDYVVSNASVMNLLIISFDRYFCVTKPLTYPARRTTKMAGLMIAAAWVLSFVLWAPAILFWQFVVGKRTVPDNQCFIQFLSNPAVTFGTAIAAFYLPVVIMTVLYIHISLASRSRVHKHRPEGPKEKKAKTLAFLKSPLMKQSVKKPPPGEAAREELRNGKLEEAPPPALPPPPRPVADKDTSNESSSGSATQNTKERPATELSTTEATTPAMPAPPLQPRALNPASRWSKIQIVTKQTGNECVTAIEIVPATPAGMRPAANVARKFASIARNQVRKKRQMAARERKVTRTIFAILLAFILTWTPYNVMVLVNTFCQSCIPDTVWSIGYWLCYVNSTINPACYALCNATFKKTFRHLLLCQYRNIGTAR
Put plainly: Positive allosteric modulation of human M4 receptor expressed in CHO cells co-expressing Gqi5 assessed as increase in acetylcholine-induced calcium mobilization.

Data set [2] has as its target T2, Muscarinic acetylcholine receptor M4 (Homo sapiens) (UniProt P08173).
T2 sequence (whole entry): T1 sequence (P08173 whole entry)
Put plainly: Positive allosteric modulation of human M4 receptor expressed in CHO cells co-expressing Gqi5 assessed as increase in acetylcholine-induced calcium mobilization relative to acetylcholine. It counts as functional, cell-based. The method, boiled down:
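Calcium mobilization in CHO cells stably co-expressing hM4 and Gqi5, tested in the presence of a fixed EC20 concentration of acetylcholine. Values are means of three independent experiments, each run in triplicate.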
On the technique in general: Calcium assays in cells follow changes in intracellular calcium, usually with a dye or a luminescent sensor.

The target in data set [3] is T3, Muscarinic acetylcholine receptor M2 (Homo sapiens, UniProt P08172).
T3 sequence (P08172 whole entry): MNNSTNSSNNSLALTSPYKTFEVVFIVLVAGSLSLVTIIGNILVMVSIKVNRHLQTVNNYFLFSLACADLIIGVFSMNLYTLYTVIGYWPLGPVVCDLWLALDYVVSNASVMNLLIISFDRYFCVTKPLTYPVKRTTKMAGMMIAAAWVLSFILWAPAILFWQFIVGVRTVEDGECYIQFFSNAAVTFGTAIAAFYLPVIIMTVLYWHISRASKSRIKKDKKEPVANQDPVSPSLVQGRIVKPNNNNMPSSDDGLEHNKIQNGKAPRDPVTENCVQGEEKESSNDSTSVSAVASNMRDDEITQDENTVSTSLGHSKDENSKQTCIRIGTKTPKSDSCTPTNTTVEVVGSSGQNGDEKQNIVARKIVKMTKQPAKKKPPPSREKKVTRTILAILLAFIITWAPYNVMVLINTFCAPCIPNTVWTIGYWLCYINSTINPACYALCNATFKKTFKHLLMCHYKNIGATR
Put plainly: Activity at human M2 receptor assessed as increase in acetylcholine-induced calcium mobilization. It counts as functional.

The nature of data set [4]: Elimination half-life in Sprague-Dawley rat. The format is ADME. The settings on record: in vivo, read-out: beta t1/2 (converted).
Data set [5] in a line: Clearance in Sprague-Dawley rat. The format is ADME. The conditions noted are these: in vivo. Put shortly: (§1)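 IV and PO pharmacokinetics in male Sprague-Dawley rats, n = 1–3. The oral dose was a 2–3 mg/kg solution. Plasma clearance, Vss and oral bioavailability were determined.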
Data set [6] is described as follows: Brain to plasma permeability coefficient, Kp of the compound in Sprague-Dawley rat administered as iv cassette dose measured at 0.25 hrs post dose. It counts as ADME, organism-based. The settings on record: brain, 0.25 h.
A short description of data set [7]: Ratio of unbound brain to plasma concentration in Sprague-Dawley rat administered as iv cassette dose measured at 0.25 hrs post dose. It counts as ADME, organism-based.
The subject of another data set is MDR1. Put plainly: Efflux ratio of permeability in MDCK2-MDR1 cells. The format is ADME, cell-based, Canis lupus familiaris. The conditions noted are these: dog, MDCK-MDR1.
Data set [8] has as its system Rattus norvegicus. Put plainly: Reversal of amphetamine-induced hyperlocomotion in Sprague-Dawley rat at 10 mg/kg, po pretreated 30 mins post habituation in the chamber followed by amphetamine injection after 30 mins measured after 60 mins. The format is functional. The method, boiled down:
(§2)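 Male Sprague-Dawley rats, n = 6–24 per dose group, were habituated in the chamber for 30 min. The compound or vehicle (10% tween-80 in water, v/v) was then given orally. Amphetamine 0.75 mg/kg was injected subcutaneously 30 min later. Total ambulations over t = 60–120 min gave % reversal of AHL, reported as mean ± SEM.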

The target of the next data set is Cytochrome P450 3A4 (Homo sapiens, UniProt P08684). Put plainly: Inhibition of CYP3A4 (unknown origin). It counts as ADME.
Cytochrome P450 3A4, sequence (P08684 whole entry): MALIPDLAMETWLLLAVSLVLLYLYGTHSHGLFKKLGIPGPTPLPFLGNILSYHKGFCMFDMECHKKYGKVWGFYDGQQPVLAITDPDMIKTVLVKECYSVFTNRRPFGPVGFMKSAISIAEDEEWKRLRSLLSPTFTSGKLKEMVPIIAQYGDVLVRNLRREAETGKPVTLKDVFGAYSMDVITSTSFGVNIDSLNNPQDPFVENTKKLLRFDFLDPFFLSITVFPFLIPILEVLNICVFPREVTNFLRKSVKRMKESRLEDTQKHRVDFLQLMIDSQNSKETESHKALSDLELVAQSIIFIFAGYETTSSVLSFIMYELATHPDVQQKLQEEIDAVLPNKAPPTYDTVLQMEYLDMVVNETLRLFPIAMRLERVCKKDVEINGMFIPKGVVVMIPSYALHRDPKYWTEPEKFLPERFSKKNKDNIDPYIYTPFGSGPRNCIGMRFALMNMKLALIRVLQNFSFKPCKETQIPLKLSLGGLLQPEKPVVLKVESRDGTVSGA
For the next data set, the target named is Cytochrome P450 2D6 (Homo sapiens, UniProt P10635). Put plainly: Inhibition of CYP2D6 (unknown origin). It counts as ADME.
Cytochrome P450 2D6, sequence (P10635 whole entry): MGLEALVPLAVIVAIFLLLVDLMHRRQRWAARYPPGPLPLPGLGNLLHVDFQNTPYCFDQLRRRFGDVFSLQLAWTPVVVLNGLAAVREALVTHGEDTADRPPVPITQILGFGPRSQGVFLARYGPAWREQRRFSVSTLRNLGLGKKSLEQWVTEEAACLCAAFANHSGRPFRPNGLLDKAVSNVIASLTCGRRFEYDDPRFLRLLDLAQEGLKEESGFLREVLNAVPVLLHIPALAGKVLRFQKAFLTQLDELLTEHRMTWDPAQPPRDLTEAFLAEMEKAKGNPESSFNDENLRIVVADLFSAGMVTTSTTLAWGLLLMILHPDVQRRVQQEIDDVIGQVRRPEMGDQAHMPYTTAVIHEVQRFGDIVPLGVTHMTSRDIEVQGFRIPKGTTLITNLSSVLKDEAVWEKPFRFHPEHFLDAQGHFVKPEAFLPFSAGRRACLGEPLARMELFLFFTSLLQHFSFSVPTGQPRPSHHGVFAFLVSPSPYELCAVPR
For a further data set, the target named is Cytochrome P450 2C9 (Homo sapiens, UniProt P11712). Put plainly: Inhibition of CYP2C9 (unknown origin). It counts as ADME.
Cytochrome P450 2C9, sequence (P11712 whole entry): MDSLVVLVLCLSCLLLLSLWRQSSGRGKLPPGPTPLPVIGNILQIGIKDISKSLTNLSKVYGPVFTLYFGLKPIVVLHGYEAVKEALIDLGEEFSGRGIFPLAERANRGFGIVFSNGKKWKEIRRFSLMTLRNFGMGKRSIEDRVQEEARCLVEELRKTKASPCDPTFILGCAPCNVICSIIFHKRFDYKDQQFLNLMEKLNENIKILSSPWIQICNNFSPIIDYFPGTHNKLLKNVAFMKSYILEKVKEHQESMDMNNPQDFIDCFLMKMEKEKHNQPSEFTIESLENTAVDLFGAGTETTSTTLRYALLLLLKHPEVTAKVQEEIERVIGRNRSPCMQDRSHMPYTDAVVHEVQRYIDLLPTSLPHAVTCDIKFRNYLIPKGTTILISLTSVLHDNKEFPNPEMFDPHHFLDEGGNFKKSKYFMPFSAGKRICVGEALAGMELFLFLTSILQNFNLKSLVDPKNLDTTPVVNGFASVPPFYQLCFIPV
The next data set has as its target T4, Cytochrome P450 1A2 (Homo sapiens, UniProt P05177).
T4 sequence (P05177 whole entry): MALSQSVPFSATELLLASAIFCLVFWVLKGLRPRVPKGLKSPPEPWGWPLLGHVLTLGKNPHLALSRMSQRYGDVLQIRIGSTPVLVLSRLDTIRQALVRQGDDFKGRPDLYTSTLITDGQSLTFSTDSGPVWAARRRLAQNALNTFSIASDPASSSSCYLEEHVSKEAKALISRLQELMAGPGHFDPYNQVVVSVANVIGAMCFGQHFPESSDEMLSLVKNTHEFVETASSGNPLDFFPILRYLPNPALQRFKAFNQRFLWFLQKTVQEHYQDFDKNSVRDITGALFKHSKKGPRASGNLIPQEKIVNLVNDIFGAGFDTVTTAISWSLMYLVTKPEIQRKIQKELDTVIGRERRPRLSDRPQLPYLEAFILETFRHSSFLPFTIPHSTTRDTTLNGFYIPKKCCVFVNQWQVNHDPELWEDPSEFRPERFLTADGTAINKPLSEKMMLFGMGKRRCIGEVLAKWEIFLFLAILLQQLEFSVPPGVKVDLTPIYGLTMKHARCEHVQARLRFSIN
Put plainly: Inhibition of CYP1A2 (unknown origin). The format is ADME.

Data set [9] is described as follows: Volume of distribution at steady state in Sprague-Dawley rat. It counts as ADME. The conditions noted are these: in vivo, read-out: Vdss. Put shortly:
as §1

Data set [10] has as its system Rattus norvegicus. Put plainly: Reversal of amphetamine-induced hyperlocomotion in Sprague-Dawley rat at 3 mg/kg, po pretreated 30 mins post habituation in the chamber followed by amphetamine injection after 30 mins measured after 60 mins. It counts as functional. Put shortly: as §2
The test system of data set [11] is Rattus norvegicus. Put plainly: Reversal of amphetamine-induced hyperlocomotion in Sprague-Dawley rat at 30 mg/kg, po pretreated 30 mins post habituation in the chamber followed by amphetamine injection after 30 mins measured after 60 mins. It counts as functional. Put shortly:
as §2

In data set [12] the test system is Rattus norvegicus. Put plainly: Reversal of amphetamine-induced hyperlocomotion in Sprague-Dawley rat at 56.6 mg/kg, po pretreated 30 mins post habituation in the chamber followed by amphetamine injection after 30 mins measured after 60 mins. The format is functional. The settings on record: in the assay text read “1 mg/kg” for “56.6 mg/kg”. Put shortly:
as §2

For data set [13], the target named is T5, Muscarinic acetylcholine receptor M2 (Homo sapiens) (UniProt P08172).
T5 sequence (whole entry): T3 sequence (P08172 whole entry)
Put plainly: Activity at human M2 receptor assessed as increase in acetylcholine-induced calcium mobilization relative to acetylcholine. It counts as functional.

Broadly, the EC50 is the concentration at which the effect is half-maximal. For orientation: clearance means a measure of how efficiently the substance is removed, as volume per time. Read a high clearance as a high capacity for elimination. The Kp is the ratio of the level in a tissue or fluid to that in plasma or blood. In general, efflux ratio refers to the permeability from basolateral to apical divided by that in the opposite direction, in the common usage. In general, IC50 refers to the point on the concentration scale where inhibition reaches its midpoint. For the compound `Cc1nnc2sc(C(=O)NC3CN(c4ccc(C(F)(F)F)nc4)C3)c(N)c2c1C`, the EC50 worked out at 76 nM in data set [1] and 960 nM in data set [3]. The figures for the %max in data set [2] and in data set [13] were 75% and 43%, respectively. Moreover, the half-life in [4] was 78 min. In addition, in [5], the clearance turned out to be 8.8 mL/min/kg. In [6], the Kp is recorded as 0.12. Further, the “K(p,uu,brain)” value in data set [7] was determined as 0.33. Moreover, the efflux ratio in the data set with MDR1 was 8.5. For the same compound, the Activity in the data set on Rattus norvegicus [8] was 55%; with Rattus norvegicus [10], 48%; in the data set with Rattus norvegicus [11], 55 - 56%; in the data set on Rattus norvegicus [12] it was 44%. The IC50 at Cytochrome P450 3A4, against Cytochrome P450 2D6, against Cytochrome P450 2C9 and at Cytochrome P450 1A2 was over 30 µM throughout. In data set [9], the Vd was 0.89 L/kg.

These data come from ChEMBL document CHEMBL4033702, “Challenges in the development of an M4 PAM preclinical candidate: The discovery, SAR, and in vivo characterization of a series of 3-aminoazetidine-derived amides” (Bioorg Med Chem Lett, 2017).
